Most compounds without a hit are left out; they make up all but 2.9% or so of the library.
ZTA DNA inh = ZTA (EBV) inhibition in EBNA-1 counter-screen | ZTA-DNA binding, fluorescence polarization | inhibition, % at 11 µM | 0.15% of 320,000 active | AID 2234; in the data active = inhibition above about 33%
EBNA-1 inhibitor = EBNA-1 DNA-binding inhibitors, primary screen, biochemical, fluorescence polarization; inhibition, % at 14.8 µM; AID 1950, 2009; 0.34% of 300,000 active; in the data active = inhibition above about 28%
UBC13 inh = UBC13 polyubiquitin chain formation inhibitors, primary screen, biochemical, TR-FRET, uHTS; Ubiquitin-conjugating enzyme E2 N (Homo sapiens), P61088; 0.47% of 330,000 active; inhibition, % at 20 µM; in the data active = inhibition above about 45%, passing the limit was not always enough
PfGluPho inh = PfG6PD enzyme inhibitors, primary screen, biochemical, fluorescence intensity, uHTS | glucose-6-phosphate dehydrogenase-6-phosphogluconolactonase (Plasmodium falciparum 3D7) | PfGluPho enzyme, NADPH resazurin-diaphorase fluorescence | inhibition, % at 20 µM | 0.78% of 350,000 active | AID 504690, 2011;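 active = inhibition reaching at least a set limit at 20 µM in the primary screen, cut at about 59% in these data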
Apaf1 inhib = inhibitors of human Apaf-1 apoptosome, primary screen, biochemical, DEVD-Rh110 fluorescence, uHTS; reconstituted apoptosome caspase-3 activity; 0.71% of 330,000 active; inhibition, % at 20 µM; AID 489030, 2010; Apoptotic protease-activating factor 1 (Homo sapiens), O14727; active = inhibition of at least 40% at 20 µM
Target sequence (O14727 whole entry, looked up): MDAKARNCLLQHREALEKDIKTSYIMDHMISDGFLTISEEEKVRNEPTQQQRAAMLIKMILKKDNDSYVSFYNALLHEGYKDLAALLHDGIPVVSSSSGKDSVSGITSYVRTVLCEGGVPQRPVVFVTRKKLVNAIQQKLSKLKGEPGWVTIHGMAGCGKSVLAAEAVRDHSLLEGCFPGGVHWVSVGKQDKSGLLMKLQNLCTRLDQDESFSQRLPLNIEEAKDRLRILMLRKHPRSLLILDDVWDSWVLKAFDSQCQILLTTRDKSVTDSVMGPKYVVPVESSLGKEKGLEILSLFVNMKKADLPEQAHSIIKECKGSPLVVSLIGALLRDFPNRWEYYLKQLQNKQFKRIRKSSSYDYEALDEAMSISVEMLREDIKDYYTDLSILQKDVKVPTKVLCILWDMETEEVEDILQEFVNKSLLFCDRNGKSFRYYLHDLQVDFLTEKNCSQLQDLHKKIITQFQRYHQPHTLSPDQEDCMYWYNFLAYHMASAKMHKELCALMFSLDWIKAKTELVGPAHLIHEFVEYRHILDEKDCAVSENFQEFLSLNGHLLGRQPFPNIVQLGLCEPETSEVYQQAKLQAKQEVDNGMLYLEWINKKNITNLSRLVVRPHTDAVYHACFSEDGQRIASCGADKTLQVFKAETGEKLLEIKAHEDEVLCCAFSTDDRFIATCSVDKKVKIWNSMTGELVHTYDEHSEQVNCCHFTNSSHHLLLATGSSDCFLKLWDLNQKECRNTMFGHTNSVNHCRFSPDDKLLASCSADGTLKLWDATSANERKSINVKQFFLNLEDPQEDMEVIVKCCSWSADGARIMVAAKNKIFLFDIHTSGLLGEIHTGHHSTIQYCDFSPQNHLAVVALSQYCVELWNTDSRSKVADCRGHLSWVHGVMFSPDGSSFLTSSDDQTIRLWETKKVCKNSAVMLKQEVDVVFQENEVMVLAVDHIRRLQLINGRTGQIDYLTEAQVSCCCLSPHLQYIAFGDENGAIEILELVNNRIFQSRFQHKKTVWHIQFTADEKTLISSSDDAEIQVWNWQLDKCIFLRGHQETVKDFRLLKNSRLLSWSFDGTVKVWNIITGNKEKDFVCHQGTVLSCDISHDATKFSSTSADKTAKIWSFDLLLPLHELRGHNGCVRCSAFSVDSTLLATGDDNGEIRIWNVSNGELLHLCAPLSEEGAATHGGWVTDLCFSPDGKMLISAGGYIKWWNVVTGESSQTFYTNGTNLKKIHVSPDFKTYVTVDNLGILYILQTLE
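Assay system: Apoptosome proteins | Medium: pH 7.5 Hepes buffer with CHAPS, BSA, DTT | Also added: Cytochrome c and DEVD-Rh110 substrate | Times: 30 min plus 50 min, RT | Detection: Rhodamine 110 fluorescence at Ex 480/Em 540 nm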
PfM18AAP inh = PfM18AAP inhibitors, malaria aminopeptidase, primary screen, biochemical, QFRET, recombinant enzyme; M18 aspartyl aminopeptidase (Plasmodium falciparum 3D7); H-Glu-NHMec fluorogenic cleavage; inhibition, % at 7.35 µM; 1.2% of 290,000 active; AID 1822, 2009;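 active = inhibition above the campaign mean inhibition over all tested compounds plus 3 SD, cut at about 28% in these data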
EBNA-1 inh conf = EBNA-1 DNA-binding inhibitors, retest, confirmation, biochemical, fluorescence polarization, triplicate | shares compounds with EBNA-1 inhibitor | Recombinant EBNA-1 DBD, Cy5-DNA fluorescence polarization | inhibition, % at 14.8 µM | 35% of 830 active;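 active = mean inhibition across replicates above a set limit taken from the earlier primary screen, cut at about 28% in these data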
ZTA DNA inh trip = EBV Zta DNA binding inhibitors, counter-screen for EBNA-1 inhibitor project, biochemical, fluorescence polarization, triplicate; 830 tested, under 10 active; inhibition, % at 11.1 µM; Zta-ZRE DNA binding, Cy5 fluorescence polarization; shares compounds with EBNA-1 inhibitor;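 active = mean inhibition over triplicates above a set limit taken from the primary EBNA-1 screen, cut at about 37% in these data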;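 also: purified full length Zta protein with Cy5 labeled ZRE DNA probe; inhibitors lower polarization by freeing the labeled DNA probe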
Hits are given with their value; . = inactive; / = not tested or not shown.

SMILES	ZTA DNA inh	EBNA-1 inhibitor	UBC13 inh	PfGluPho inh	Apaf1 inhib	PfM18AAP inh	EBNA-1 inh conf	ZTA DNA inh trip
CC(=O)Nc1ccc(/C=C/c2nc(-c3ccccc3O)n[nH]2)cc1	.	45	.	.	.	.	.	.
Cc1ccc(CN2CCCC(CO)(Cc3ccccc3C)C2)s1 (stereo unspecified)	.	.	.	.	.	.	/	/
CCOC(=O)C1=C(C)N(CC(C)C)C(=O)C1	.	.	.	.	.	.	/	/
O=c1/c(=C\c2cc([N+](=O)[O-])cc([N+](=O)[O-])c2O)sc2nc3ccccc3n12	.	27	.	.	.	.	28	.
c1cc2ccc3ccc(-n4cnnn4)c4ccc(c1)c2c34	.	34.4	.	.	.	.	35.5	.
O=c1ccc2cc(S(=O)(=O)N3CCN(c4ccccc4)CC3)ccc2[nH]1	.	.	.	.	.	.	/	/
Cc1ccc(C)c(NC(=O)CCn2cnnn2)c1	.	.	.	.	.	.	/	/
CCC(C)[C@H]1CNC(=S)N1CCc1cc(C(F)(F)F)cc(C(F)(F)F)c1 (stereo partly specified)	.	.	.	.	.	.	/	/
NC(=O)c1c(-c2ccc(Cl)cc2Cl)csc1NC(=O)Cc1ccccc1	.	29	/	.	/	.	.	.
COc1ccc(CC(=O)Nc2ccc3c(C)cc(=O)oc3c2)cc1OC	.	40.1	.	.	.	.	.	.
O=C(CN1CCCCCC1=O)N1CCN(S(=O)(=O)c2cccs2)CC1	.	.	.	.	.	.	/	/
C/C(=N\NC(=O)c1c(Br)cnn1C)c1ccc(NC(=O)c2ccc(F)cc2)cc1	.	49.8	.	.	.	.	68.5	.
O=C1c2ccccc2CCC12OC2c1ccncc1 (stereo unspecified)	/	/	/	.	/	/	/	/
O=C(Cn1nnc(-c2ccccc2NC(=O)c2ccccc2F)n1)NCc1ccco1	.	.	.	.	.	.	/	/
CCCCn1c(N)c(N(Cc2ccccc2OC)C(=O)c2ccc(N3CCCC3=O)cc2)c(=O)[nH]c1=O	.	.	.	.	.	/	/	/
Cn1c(CNC(=O)c2ccc(Cl)c(Cl)c2)nnc1SCC(=O)Nc1sc2c(c1C#N)CCCC2	.	30.9	.	.	.	.	38.9	.
CSc1cccc(NC(=O)NCc2cccc(CNC(=O)Nc3cccc(SC)c3)c2)c1	.	34	.	.	.	.	41	.
Cc1ccc2nc(C)/c(=N\O)c(C)nc2c1	.	.	.	.	.	.	/	/
NC(=O)c1nn(-c2ccc(Cl)cc2Cl)c(=O)cc1O	.	.	.	.	.	.	/	/
COc1ccc(-n2nnnc2SCC(=O)c2ccc3c(c2)OCCO3)cc1	.	28	.	.	.	.	.	.
COc1ccc(CC2(CO)CCN(Cc3ccc(NC(C)=O)cc3)CC2)cc1	.	45.9	.	.	.	.	.	.
COC(=O)/C=C1/SC(=Nc2ccc(Cl)c(Cl)c2)NC1=O	.	41	.	.	.	.	.	.
CC(C)Cn1cc(C(=O)NCc2cccs2)c2c3ccccc3n(C)c2c1=O	.	37.8	.	.	.	.	.	.
O=C(CNC(=O)c1ccc(-c2ccccc2)cc1)OCc1c(F)cccc1Cl	.	44	.	.	.	.	76	.
Cc1cccc(/C=N/NC(=O)c2cc3c(s2)-c2ccccc2CC3)c1	.	132	.	.	.	.	.	.
SMILES	ZTA DNA inh	EBNA-1 inhibitor	UBC13 inh	PfGluPho inh	Apaf1 inhib	PfM18AAP inh	EBNA-1 inh conf	ZTA DNA inh trip
S=C(NCc1ccccc1)NCc1ccco1	/	/	.	.	.	.	/	/
O=C(c1cc(-c2ccc(F)cc2)nc2ccccc12)N1CCC1	/	/	.	.	.	/	/	/
COc1ccc(/C=N/NC(=O)c2c(-c3ccccc3)noc2C)cc1	.	.	.	.	.	.	/	/
COc1ccc(Cl)cc1NC(=O)C1Cc2cc(S(=O)(=O)N3CCCC3)ccc2N1C(C)=O (stereo unspecified)	.	.	.	.	.	.	/	/
O=C(Cn1c(O)c(/C=C2\C=Nc3ccc(Br)cc32)sc1=O)N1CCCC1	.	29	.	.	.	.	.	.
COCCn1c(Cc2ccccc2)nnc1SCC(=O)NC(C)C	.	87	.	.	.	.	.	.
O=C(CCC(=O)Nc1ccc(Br)cc1)N/N=C/c1ccc(O)cc1	.	28	.	.	.	.	.	.
Cc1cccc(C)c1NC(=O)Cn1nnc(C(=O)Nc2ccc(F)cc2F)c1N	.	28	.	.	.	.	29	.
Cc1c(NC(=O)COC(=O)c2cc(-c3ccc(-c4ccccc4)cc3)nc3ccccc23)c(=O)n(-c2ccccc2)n1C	.	31	/	.	/	.	.	.
O=S(=O)(c1ccc2nc(-c3ccccc3)[nH]c2c1)N1CCN(c2ccc(Cl)cc2)CC1	.	36.8	.	.	.	.	.	.
COc1ccc(Nc2nc(NCc3ccco3)nc(N)c2[N+](=O)[O-])cc1	.	39	.	.	.	.	.	.
CCCCN(CC)CCNC(=O)CN1C(=O)COc2ccc(S(=O)(=O)N3CCCC3)cc21	.	77.2	.	.	.	.	.	.
O=C(N/N=C/c1ccc(-c2ccc(S(=O)(=O)Nc3ncccn3)cc2)o1)c1cc2ccccc2cc1O	.	32.3	.	.	.	.	46.0	40.9
COc1ccc(CCN2CC(C(=O)Nc3ccccc3F)CC2=O)cc1OC (stereo unspecified)	.	.	.	.	.	/	/	/
CCCc1cc2c(cc1NC(=O)c1ccc(Br)cc1)OCO2	.	33	.	.	.	.	.	.
Cc1cc(NC(=O)CSc2nc(-c3ccc(Cl)cc3)cs2)no1	.	40	.	.	.	.	.	.
CCOc1ccc(/C=N/NC(=O)Cc2csc(Nc3cccc(C(F)(F)F)c3)n2)c(OCC)c1	.	.	.	.	.	.	/	/
COc1ccc(CN(C)C(=O)c2ccc(NS(=O)(=O)c3ccc(C)c([N+](=O)[O-])c3)cc2)c(OC)c1OC	.	.	.	.	.	/	/	/
COc1ccc(S(=O)(=O)Cc2ccc(C(=O)NCc3ccccc3OC)o2)cc1	.	.	.	.	.	.	/	/
COc1ccc(C2CC(C(F)(F)F)n3nc(C(=O)Nc4ccc5c(c4)OCO5)cc3N2)cc1 (stereo unspecified)	.	40.2	.	.	.	.	109.8	.
CCN1CCN(c2ccc(N3CCN(S(=O)(=O)c4ccc(C)c([N+](=O)[O-])c4)CC3)nn2)CC1	.	.	.	.	.	/	/	/

High-throughput results deposited in PubChem BioAssay by several laboratories.
